The source of these data is ChEMBL document CHEMBL1687715, “Therapeutic activity of an anti-idiotypic antibody-derived killer peptide against influenza A virus experimental infection” (Antimicrob Agents Chemother, 2008).

The test system of data set [1] is Influenza A virus. The experiment in a line: Antiviral activity against Influenza A virus/NWS/1933(H1N1) infected in BALB/c mouse assessed as reduction in mortality rate at 2 mg, ip administered once daily for 10 days and dosed 30 mins post infection relative to untreated control. It is filed as functional, Influenza A virus (A/NWS/1933(H1N1)). The method in brief: (§1)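 BALB/c males, 4 weeks old, about 20 g, 10 per group, randomised. Daily i.p. treatment (50 or 100 μg/mouse, or 2 mg/mouse) in 100 μl 0.9% NaCl, starting 30 min after intranasal challenge and repeated for the next 10 days. Placebo was diluent. Mortality rate ratio versus placebo was derived by proportional hazards regression, with 95% CI.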

Data set [2] has as its system Influenza A virus. The experiment in a line: Antiviral activity against Influenza A virus/NWS/1933(H1N1) infected in BALB/c mouse assessed as survival rate at 2 mg, ip administered once daily for 10 days and dosed 30 mins post infection. It is filed as functional, Influenza A virus (A/NWS/1933(H1N1)). In outline:
(§2)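 Male BALB/c mice, 4 weeks old, 10 per group. Given i.p. in 100 μl 0.9% NaCl once daily from 30 min post-challenge through the next 10 days; diluent for placebo. Survival was checked daily for 30 days, and day-30 survivors were counted as cured. Curves were compared by log-rank test. Four experiments were run.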

In data set [3] the test system is Influenza A virus. The experiment in a line: microbe, parasite or virus in culture. It is filed as functional. The settings on record: LLC-MK2, 6 h.
Data set [4] deals with MDCK. Kind of data set: Cytotoxicity against MDCK cells assessed as effect on cell viability at 4 ug/ml. It is filed as cell-based, Canis lupus familiaris. The conditions noted are these: dog. The method in brief:
(§3)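 Uninfected confluent monolayers were exposed to 4 μg/ml or left untreated. Viability was assessed by dye exclusion and MTT assay. DNA and RNA synthesis were measured by 48 h labelling with 10 μCi/ml [3H]thymidine or [3H]uridine, followed by counting of trichloroacetic acid-insoluble radioactivity.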

Data set [5] concerns Influenza A virus. The experiment in a line: microbe, parasite or virus in culture. Type of data set: functional. The conditions noted are these: LLC-MK2, 6 h. This is another data set of the same source.
For data set [6], the system named is Influenza A virus. Kind of data set: microbe, parasite or virus in culture. Type of data set: functional. The settings on record: LLC-MK2, 8 h.
Data set [7] has as its system LLC-MK2. The experiment in a line: Cytotoxicity against monkey LLC-MK2 cells assessed as effect on cell viability at 4 ug/ml. Type of data set: cell-based, Macaca mulatta. The settings on record: rhesus monkey. The method in brief:
as §3

Data set [8] concerns Mus musculus. Kind of data set: Toxicity in Influenza A virus/NWS/1933(H1N1) infected in BALB/c mouse assessed as weight loss at 100 ug, ip administered once daily for 10 days and dosed 30 mins post infection. Type of data set: organism-based. The settings on record: in vivo.
Data set [9] concerns Influenza A virus. The experiment in a line: microbe, parasite or virus in culture. It is filed as functional. The conditions noted are these: LLC-MK2, 2 h.
For data set [10], the system named is Influenza A virus. The experiment in a line: Antiviral activity against Influenza A virus/NWS/1933(H1N1) infected in BALB/c mouse assessed reduction in viral load in lung at 50 ug, ip measured after 6 days postinfection relative to untreated control. It is filed as functional, organism-based. The settings on record: Influenza A virus (A/NWS/1933(H1N1)). In outline: (§4)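 Groups of 5 infected BALB/c mice, dosed i.p. daily, were killed on day 6 p.i. Each lung was weighed and homogenised in RPMI 1640. Titre was by TCID50 on MDCK monolayers: 10-fold dilutions, eight wells each, 3 days, cytopathic effect scored. Expressed per gram of lung; five homogenates per group, mean ± SD.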

In data set [11] the test system is Influenza A virus. Kind of data set: microbe, parasite or virus in culture. Type of data set: functional. The conditions noted are these: LLC-MK2, 8 h. This is another data set of the same source.
Data set [12] concerns Influenza A virus. The experiment in a line: microbe, parasite or virus in culture. Type of data set: functional. The conditions noted are these: LLC-MK2, 6 h. This is another data set of the same source.
Data set [13] concerns Influenza A virus. Kind of data set: microbe, parasite or virus in culture. It is filed as functional. The conditions noted are these: LLC-MK2, 4 h.
Data set [14] concerns Influenza A virus. Kind of data set: Antiviral activity against Influenza A virus/NWS/1933(H1N1) infected in BALB/c mouse assessed as reduction in mortality rate at 100 ug, ip administered once daily for 10 days and dosed 30 mins post infection relative to untreated control. Type of data set: functional, Influenza A virus (A/NWS/1933(H1N1)). In outline:
as §1

In data set [15] the test system is LLC-MK2. Kind of data set: Cytotoxicity against monkey LLC-MK2 cells assessed as effect on DNA synthesis at 4 ug/ml. It is filed as cell-based, Macaca mulatta. The conditions noted are these: rhesus monkey. The method in brief:
as §3

For data set [16], the system named is Influenza A virus. The experiment in a line: Antiviral activity against Influenza A virus/parrot/Ulster/73(H7N1) infected in LLC-MK2 cells assessed as of reduction in optical density values at 4 ug/ml using human RBCs by hemadsorption assay. It is filed as functional, organism-based. The conditions noted are these: A/parrot/Ulster/73(H7N1), Erythrocyte.
Data set [17] deals with Influenza A virus. Kind of data set: Antiviral activity against Influenza A virus/NWS/1933(H1N1) infected in BALB/c mouse assessed as survival rate at 50 ug, ip administered once daily for 10 days and dosed 30 mins post infection. The conditions noted are these: Influenza A virus (A/NWS/1933(H1N1)). Type of data set: functional, organism-based. In outline: as §2
Data set [18] relates to Influenza A virus. Kind of data set: Antiviral activity against Influenza A virus/NWS/1933(H1N1) infected in BALB/c mouse assessed reduction in viral load in lung at 100 ug, ip measured after 6 days postinfection relative to untreated control. It is filed as functional, Influenza A virus (A/NWS/1933(H1N1)). In outline:
as §4

Data set [19] concerns Influenza A virus. Kind of data set: Antiviral activity against Influenza A virus/NWS/1933(H1N1) infected in BALB/c mouse assessed as survival rate at 100 ug, ip administered once daily for 10 days and dosed 30 mins post infection. Type of data set: functional, Influenza A virus (A/NWS/1933(H1N1)). The method in brief: as §2
In data set [20] the test system is MDCK. The experiment in a line: Cytotoxicity against MDCK cells assessed as effect on RNA synthesis at 4 ug/ml. Type of data set: cell-based, Canis lupus familiaris. The conditions noted are these: dog. In outline: as §3
Data set [21] relates to Influenza A virus. The experiment in a line: microbe, parasite or virus in culture. It is filed as functional, organism-based. The settings on record: LLC-MK2, 24 h.
In data set [22] the test system is Influenza A virus. The experiment in a line: microbe, parasite or virus in culture. It is filed as functional. The conditions noted are these: LLC-MK2, 6 h. This is another data set of the same source.
Data set [23] has as its system Influenza A virus. The experiment in a line: microbe, parasite or virus in culture. Type of data set: functional. The conditions noted are these: LLC-MK2, 2 h. This is another data set of the same source.
Data set [24] deals with MDCK. Kind of data set: Cytotoxicity against MDCK cells assessed as effect on DNA synthesis at 4 ug/ml. It is filed as cell-based, Canis lupus familiaris. The conditions noted are these: dog. The method in brief:
as §3

Data set [25] relates to LLC-MK2. The experiment in a line: Cytotoxicity against monkey LLC-MK2 cells assessed as effect on RNA synthesis at 4 ug/ml. It is filed as cell-based, Macaca mulatta. The settings on record: rhesus monkey. In outline:
as §3

In data set [26] the test system is Influenza A virus. The experiment in a line: Antiviral activity against Influenza A virus/parrot/Ulster/73(H7N1) infected in MDCK cells assessed as of reduction in optical density values at 4 ug/ml using human RBCs by hemadsorption assay. Type of data set: functional, organism-based. The conditions noted are these: A/parrot/Ulster/73(H7N1), Erythrocyte.
For data set [27], the system named is Influenza A virus. Kind of data set: microbe, parasite or virus in culture. It is filed as functional. The conditions noted are these: LLC-MK2, 8 h. This is another data set of the same source.
In data set [28] the test system is Influenza A virus. The experiment in a line: Antiviral activity against Influenza A virus/NWS/1933(H1N1) infected in BALB/c mouse assessed as reduction in mortality rate at 50 ug, ip administered once daily for 10 days and dosed 30 mins post infection relative to untreated control. It is filed as functional, organism-based. The settings on record: Influenza A virus (A/NWS/1933(H1N1)). The method in brief: as §1

Data set [29] relates to Influenza A virus. The experiment in a line: microbe, parasite or virus in culture. Type of data set: functional. The settings on record: LLC-MK2, 4 h. The source holds these as a separate data set.
Data set [30] relates to Mus musculus. Kind of data set: Toxicity in Influenza A virus/NWS/1933(H1N1) infected BALB/c mouse assessed as incidence of mouse death at 100 ug, ip administered once daily for 10 days and dosed 30 mins post infection. Type of data set: organism-based. The settings on record: in vivo.
Data set [31] relates to Influenza A virus. The experiment in a line: microbe, parasite or virus in culture. The settings on record: LLC-MK2, 6 h. Type of data set: functional. This is another data set of the same source.
Data set [32] concerns Influenza A virus. The experiment in a line: microbe, parasite or virus in culture. It is filed as functional. The conditions noted are these: LLC-MK2, 8 h. This is another data set of the same source.
For data set [33], the system named is Mus musculus. Kind of data set: Toxicity in Influenza A virus/NWS/1933(H1N1) infected in BALB/c mouse assessed as effect on motor activity at 100 ug, ip administered once daily for 10 days and dosed 30 mins post infection. It is filed as organism-based. The conditions noted are these: in vivo.

Active and inactive are the calls of the source. The calls are words filed in the database; no cut-off is given here.

As for `NC12CC3CC(CC(C3)C1)C2` [AMANTADINE], in the data set on Influenza A virus [1], the “inhibition (INH)” value is 77%. Moreover, the Survival with Influenza A virus [2] was 50%.

What is called inhibition is the relative decrease from the control value, in per cent. Broadly, the EC50 is the concentration giving half of the maximal effect. On to H-AKVTMTCSAS-OH, for which the inhibition at 4 µg/mL in the data set on Influenza A virus [3] came out at 65.2%; in the data set on Influenza A virus [5] it was 88.9%; in the data set on Influenza A virus [6] it was 93.6%; with Influenza A virus [9] it was 96.3%; with Influenza A virus [11], 26.8%; in the data set with Influenza A virus [12], 76.9%. Also, the inhibition at 4 µg/mL in the data set on Influenza A virus [13] was found to be 45.1%; with Influenza A virus [22], 49.7%; in the data set on Influenza A virus [23] it was 59.1%; in the data set on Influenza A virus [27] it was 71.2%; with Influenza A virus [29], 62.4%; with Influenza A virus [31], 86.1%. The compound further came in with an inhibition at 4 µg/mL in the data set on Influenza A virus [32] of 46.5%. Besides, the Activity entry with MDCK [4], with LLC-MK2 [7], in the data set on Mus musculus [8], with LLC-MK2 [15], in the data set on MDCK [20] and in the data set with MDCK [24] was “Non-toxic” each time. The Activity result in the data set with LLC-MK2 [25], in the data set on Mus musculus [30] and in the data set on Mus musculus [33] was “Non-toxic” in each case. For the same compound, the result in the data set with Influenza A virus [10] was Active. The “inhibition (INH)” value in the data set on Influenza A virus [14] is on record as 72%. Also, the inhibition entry in the data set on Influenza A virus [16] and with Influenza A virus [26] was “Active” each time. For the same compound, the outcome in the data set with Influenza A virus [17] and in the data set on Influenza A virus [28] was inactive. Further, the “fold change (FC)” value in the data set on Influenza A virus [18] is listed as 2. In addition, the Survival in the data set on Influenza A virus [19] is given as 50%. The compound further registered an EC50 in the data set with Influenza A virus [21] of 2.69 µM.
